Data on one molecule can be found in ChEMBL document CHEMBL4376875, “Synthesis and Biological Evaluation of B-Cell Lymphoma 6 Inhibitors of N-Phenyl-4-pyrimidinamine Derivatives Bearing Potent Activities against Tumor Growth” (J Med Chem, 2020).

Data set [1] has as its system Farage. The following applies: Homo sapiens, 0.25 to 2 uM.
The subject of data set [2] is SUD4. Description: Induction of apoptosis in human SUDHL4 cells incubated for 48 hrs by annexin V-FITC and propidium iodide staining based flow cytometry analysis. The format is functional, cell-based.
Data set [3] relates to Mus musculus. Description: In vivo inhibition of GC formation in NP-CGG immunized C57BL/6 mouse assessed as proportion of Tfh cells (CXCR5+PD1+CD4+) at 10 mg/kg, iv administered 3 days once for 12 days starting from 2 days after NP-CGG addition by flow cytometry analysis (reference value: 2.25%). The arrangement: scale not given: the % may be the effect or the level left. The format is functional. Background: In flow cytometry, cells or beads pass a laser one at a time.

The subject of data set [4] is SUD4. Kind of data set: Antiproliferative activity against human SUDHL4 cells assessed as reduction in living cells incubated for 48 hrs by Edu based flow cytometry analysis. The format is functional, cell-based. The method in brief:
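SUDHL4 cells were treated for 48 h, then pulsed with 10 μM EdU for 2 h, fixed, permeabilized and stained with EdU/Alexa Fluor Azide 488 for 30 min. Living and S-phase cells were counted by flow cytometry. Triplicate.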

Data set [5] has as its system Toledo. The following applies: Homo sapiens, 0.25 to 2 uM.
The nature of data set [6]: Toxicity in SCID mouse xenografted with human SUDHL4 cells assessed as adverse effect on liver morphology at 5 to 10 mg/kg, iv administered 3 days once for 15 days by H and E staining analysis. The format is organism-based. The following applies: in vivo. The method in brief: (§1)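 Male SCID mice, 6 weeks old, received 1 × 10⁷ SUDHL4 cells s.c. At about 100 mm³, mice were randomized (n = 7) to vehicle (20% 2-hydroxypropyl-β-cyclodextrin) or 5 or 10 mg/kg every 3 days i.v. for 15 days. Body weight and caliper volume (L × W² × 0.52) were recorded every 3 days. At sacrifice, tissues were fixed in 4% paraformaldehyde and paraffin-embedded for H&E or Ki67 IHC. Tumor mRNA was assayed by qPCR.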
(In xenograft studies the graft and the host belong to different species.)

In data set [7] the test system is DOHH-2. Description: Antiproliferative activity against human DOHH2 cells assessed as reduction in cell viability incubated for 72 hrs by CCK8 assay. The following applies: DOHH-2, 72 h. A general note: Formazan colour is commonly taken as a measure of viable cells.
The test system of data set [8] is SUD4. Description: Antitumor activity against human SUDHL4 cells xenografted in SCID mouse assessed as reduction in Ki67 expression in tumor at 5 mg/kg, iv administered 3 days once for 15 days by Ki67-staining based immunohistochemistry. The format is functional, organism-based. The method in brief: as §1
Data set [9] concerns Toledo. Kind of data set: Effect on CD80 mRNA expression in BCL6-negative human Toledo cells at 1.25 to 5 uM incubated for 24 hrs by RT-PCR analysis. The format is functional, cell-based. The method in brief:
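Toledo cells (BCL6-independent) were exposed to 1.25, 2.50 or 5.00 μM for 24 h, then mRNA was collected. Target-gene transcripts were quantified by real-time quantitative PCR against vehicle control.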

The test system of data set [10] is Mus musculus. Kind of data set: In vivo inhibition of GC formation in NP-CGG immunized C57BL/6 mouse assessed as splenic GC B cells (GL7+FAS+B220+) at 10 mg/kg, iv administered 3 days once for 12 days starting from 2 days after NP-CGG addition by flow cytometry (reference value: 1.97%). The format is functional. The arrangement: scale not given: the % may be the effect or the level left.

The subject of data set [11] is SUD4. Kind of data set: Induction of apoptosis in human SUDHL4 cells assessed as late apoptotic cells at 2.5 uM incubated for 48 hrs by annexin V-FITC and propidium iodide staining based flow cytometry analysis (reference value: 1.39%). The format is functional.
Data set [12] in a line: Metabolic stability in human liver microsomes assessed as half life. The format is ADME, Microsome. The method in brief: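 Incubation with human liver microsomes. Intrinsic clearance was scaled to liver using 45 mg microsomal protein per g liver and 20 g liver per kg body weight. Half-life was also determined.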
Data set [13] deals with SUD4. Kind of data set: Induction of apoptosis in human SUDHL4 cells assessed as early apoptotic cells at 0.625 uM incubated for 48 hrs by annexin V-FITC and propidium iodide staining based flow cytometry analysis (reference value: 2.62%). The format is functional.
A short description of data set [14]: Protein binding in human plasma assessed as unbound fraction. The format is ADME, cell-free. In a few lines:
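Human plasma protein binding was measured by a contract laboratory.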

Data set [15] concerns SUD4. Kind of data set: Induction of apoptosis in human SUDHL4 cells assessed as late apoptotic cells at 1.25 uM incubated for 48 hrs by annexin V-FITC and propidium iodide staining based flow cytometry analysis (reference value: 1.39%). The format is functional.
Data set [16] concerns SUD4. Kind of data set: Antitumor activity against human SUDHL4 cells xenografted in SCID mouse assessed as reduction in tumor volume at 5 mg/kg, iv administered 3 days once for 15 days and measured every 3 days by caliper analysis. The format is functional, organism-based. In a few lines:
as §1

The species named for data set [17] is Mus musculus. The following applies: C57BL/6, 10 mg/kg.

Calls of active or inactive are those of the source.

One may read the IC50 as the concentration that inhibits the measured activity by half. As a reminder, the half-life is the time needed for the level to fall by half in the phase considered. In general, fraction unbound refers to the share of the substance not bound to proteins or other matrix. Turning to `COc1cc(Nc2nc(N3C[C@@H](C)N[C@@H](C)C3)ncc2F)ccc1NC(=O)c1ccc(C2=CCCC2)s1`, the inhibition result in data set [1] and in [5] was “inactive” throughout. In addition, the Activity entry in data set [2] was “Dose-dependent effect”; in [3], 0.99%; in data set [4], “Dose-dependent effect”; in data set [6], “Non-Toxic”; in data set [10], 0.45%; in [11] it was 67.3%. The Activity worked out at 3.42% in data set [13] and 12.5% in data set [15]. The half-maximal inhibitory concentration (IC50) in data set [7] is 1210 nM. In addition, the result in [8] and in data set [16] was Active. Moreover, the outcome in data set [9] was inactive. The half-life in data set [12] was more than 1 h. Moreover, the fraction unbound in data set [14] stood at 0.076. Besides, the inhibition entry in data set [17] is “Active”.
